Measured values reported in ChEMBL document CHEMBL3351932, “Discovery of BI 207524, an indole diamide NS5B thumb pocket 1 inhibitor with improved potency for the potential treatment of chronic hepatitis C virus infection” (J Med Chem, 2014).

Experiments:
[1] = Inhibition of HCV full-length NS5B polymerase; set-up: species or system Hepacivirus hominis
Outline: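 Polymerase inhibition with full-length NS5B enzyme in a biochemical assay; IC50 averaged from duplicate measurements, at least two determinations.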

[2] = Inhibition of Hepatitis C virus genotype 1b Con1 NS5B RNA dependent RNA polymerase activity using Bright-Glo luciferase substrate by cell-based 1b luciferase reporter assay; set-up: species or system Hepatitis C virus (isolate Con1)
Outline: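 Cell-based genotype 1b luciferase reporter replicon assay; EC50 determined in duplicate, values averaged over at least two determinations.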

[3] = Half life in human liver microsomes; format: ADME
[4] = Half life in rat liver microsomes; format: ADME
[5] = Permeability across apical to basolateral side in human Caco2 cells; format: ADME, cell-based; settings: Caco-2, read-out: permeability
[6] = Plasma concentration in rat at 4 mg/kg, po cassette dosing after 1 hr; format: ADME, organism-based; set-up: dose 4 mg/kg, route oral
Outline: (§1)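 Cassette screen: mixture of 4 compounds, each at 4 mg/kg, dosed orally to 2 rats; plasma sampled at 1 h and 2 h, solid-phase extracted and quantified by HPLC-UV or LC/MS against calibration standards in blank plasma (LOQ 7 ng/mL).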

[7] = Plasma concentration in rat at 4 mg/kg, po cassette dosing after 2 hrs; format: ADME, organism-based; set-up: dose 4 mg/kg, route oral; outline: as §1
[8] = Cmax in rat at 10 mg/kg, po; format: ADME, organism-based; set-up: dose 10 mg/kg, route oral; settings: in vivo
Outline: (§2)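 Single-compound oral PK after overnight fast; 10 mg/kg given as suspension in 0.5% methylcellulose and 0.3% Tween-80, with or without 1% NMP as added solubilizer; N=3 per dose and route. Plasma kept on ice, centrifuged at 4°C, stored near -20°C, extracted by solid phase, quantified by HPLC-UV or LC/MS against blank-plasma standards (LOQ 7 ng/mL); non-compartmental analysis.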

[9] = AUC in rat at 10 mg/kg, po; format: ADME, organism-based; set-up: dose 10 mg/kg, route oral; settings: plasma; outline: as §2
[10] = Mean residence time in rat at 10 mg/kg, po; format: ADME, organism-based; set-up: dose 10 mg/kg, route oral; settings: in vivo; outline: as §2
[11] = Volume of distribution at steady state in rat at 2 mg/kg, iv; format: ADME, organism-based; set-up: dose 2 mg/kg, route intravenous; settings: in vivo, read-out: Vdss
Outline: (§3)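 Fasted animals dosed IV by bolus at 2 mg/kg in 70% PEG-400:30% water; N=3 per dose and route. Plasma separated at 4°C, stored near -20°C, solid-phase extracted, assayed by HPLC-UV or LC/MS with blank-plasma calibration (r2 > 0.99, LOQ 7 ng/mL); parameters from non-compartmental analysis.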

[12] = Clearance in rat at 2 mg/kg, iv; format: ADME, organism-based; set-up: dose 2 mg/kg, route intravenous; settings: in vivo; outline: as §3
[13] = Half life in rat at 2 mg/kg, iv; format: ADME, organism-based; set-up: dose 2 mg/kg, route intravenous; settings: in vivo; outline: as §3
[14] = Oral bioavailability in rat at 10 mg/kg; format: ADME, organism-based; settings: in vivo; outline: as §2

Cn1c(-c2ccccn2)c(C2CCCC2)c2ccc(C(=O)NC3(C(=O)Nc4ccc(/C=C/C(=O)O)c(OCC5CC5)c4)CCC3)cc21
IC50 [1]: 250 nM | EC50 [2]: 46 nM | half-life [3]: 3.85 h

CCOc1cc(NC(=O)C2(NC(=O)c3ccc4c(C5CCCC5)c(-c5ccc(Cl)cn5)n(C)c4c3)CCC2)ccc1/C=C/C(=O)O
IC50 [1]: 330 nM | EC50 [2]: 26 nM | half-life [3]: 1.35 h | half-life [4]: 1.73 h | Papp A→B [5]: 18 ×10⁻⁶ cm/s | concentration at 1 h [6]: 500 nM | concentration at 2 h [7]: 300 nM

CCOc1cc(NC(=O)C2(NC(=O)c3ccc4c(C5CCCC5)c(-c5ccccc5)n(C)c4c3)CCC2)ccc1/C=C/C(=O)O
IC50 [1]: 410 nM | EC50 [2]: 21 nM

COCCOc1cc(NC(=O)C2(NC(=O)c3ccc4c(C5CCCC5)c(-c5ncc(Cl)cn5)n(C)c4c3)CCC2)ccc1/C=C/C(=O)O
IC50 [1]: 200 nM | EC50 [2]: 13 nM | half-life [3]: > 5 h | Papp A→B [5]: 17 ×10⁻⁶ cm/s | concentration at 1 h [6]: 1700 nM | concentration at 2 h [7]: 1100 nM | Cmax [8]: 4100 nM | AUC [9]: 10.6 µM·h | MRT [10]: 4.1 h | Vd [11]: 0.29 L/kg | clearance [12]: 3.7 mL/min/kg | half-life [13]: 2.1 h | bioavailability [14]: 16%

CCOc1cc(NC(=O)C2(NC(=O)c3ccc4c(C5CCCC5)c(-c5cnn(C)c5)n(C)c4c3)CCC2)ccc1/C=C/C(=O)O
IC50 [1]: 190 nM | EC50 [2]: 12 nM | half-life [3]: 0.733 h | concentration at 1 h [6]: 400 nM | concentration at 2 h [7]: 100 nM

CCOc1cc(NC(=O)C2(NC(=O)c3ccc4c(C5CCCC5)c(-c5ncc(Br)cn5)n(C)c4c3)CCC2)ccc1/C=C/C(=O)O
IC50 [1]: 460 nM | EC50 [2]: 19 nM | half-life [3]: 2.57 h | half-life [4]: 1.73 h | Papp A→B [5]: 13 ×10⁻⁶ cm/s | concentration at 1 h [6]: 1800 nM | concentration at 2 h [7]: 2100 nM

CCOc1cc(NC(=O)C2(NC(=O)c3ccc4c(C5CCCC5)c(-c5ccc(F)cn5)n(C)c4c3)CCC2)ccc1/C=C/C(=O)O
IC50 [1]: 110 nM | EC50 [2]: 16 nM | half-life [3]: 1.2 h | Papp A→B [5]: 17 ×10⁻⁶ cm/s | concentration at 1 h [6]: 1300 nM | concentration at 2 h [7]: 800 nM | Cmax [8]: 2200 nM | AUC [9]: 6.1 µM·h | MRT [10]: 3 h | Vd [11]: 0.42 L/kg | clearance [12]: 6.2 mL/min/kg | half-life [13]: 1.5 h | bioavailability [14]: 17%

Cn1c(-c2ccccn2)c(C2CCCC2)c2ccc(C(=O)NC3(C(=O)Nc4ccc(/C=C/C(=O)O)c(Cl)c4)CCC3)cc21
IC50 [1]: 100 nM | EC50 [2]: 110 nM

CCCOc1cc(NC(=O)C2(NC(=O)c3ccc4c(C5CCCC5)c(-c5ccccn5)n(C)c4c3)CCC2)ccc1/C=C/C(=O)O
IC50 [1]: 130 nM | EC50 [2]: 36 nM | half-life [3]: 2.07 h | Papp A→B [5]: 19 ×10⁻⁶ cm/s | concentration at 1 h [6]: 400 nM | concentration at 2 h [7]: 200 nM

COc1cc(NC(=O)C2(NC(=O)c3ccc4c(C5CCCC5)c(-c5ccccn5)n(C)c4c3)CCC2)ccc1/C=C/C(=O)O
IC50 [1]: 47 nM | EC50 [2]: 32 nM | half-life [3]: 1.37 h | concentration at 1 h [6]: 1100 nM | concentration at 2 h [7]: 500 nM

Cn1c(-c2ccccn2)c(C2CCCC2)c2ccc(C(=O)NC3(C(=O)Nc4ccc(/C=C/C(=O)O)cc4C(F)(F)F)CCC3)cc21
IC50 [1]: 2250 nM | EC50 [2]: > 2500 nM

Cn1c(-c2ccccn2)c(C2CCCC2)c2ccc(C(=O)NC3(C(=O)Nc4ccc(/C=C/C(=O)O)cc4O)CCC3)cc21
IC50 [1]: 440 nM | EC50 [2]: 250 nM

CCOc1cc(NC(=O)C2(NC(=O)c3ccc4c(C5CCCC5)c(-c5ccccn5)n(C)c4c3)CCC2)ccc1/C=C/C(=O)O
IC50 [1]: 48 nM | EC50 [2]: 24 nM | half-life [3]: 1.07 h | Papp A→B [5]: 19 ×10⁻⁶ cm/s | concentration at 1 h [6]: 900 nM | concentration at 2 h [7]: 400 nM

Cn1c(-c2ccccn2)c(C2CCCC2)c2ccc(C(=O)NC3(C(=O)Nc4ccc(/C=C/C(=O)O)c(O)c4)CCC3)cc21
IC50 [1]: 44 nM | EC50 [2]: 170 nM

Cn1c(-c2ccccn2)c(C2CCCC2)c2ccc(C(=O)NC3(C(=O)Nc4c(F)cc(/C=C/C(=O)O)cc4F)CCC3)cc21
IC50 [1]: 1320 nM | EC50 [2]: > 2800 nM

COc1cc(NC(=O)C2(NC(=O)c3ccc4c(C5CCCC5)c(-c5ccccn5)n(C)c4c3)CCC2)cc(OC)c1/C=C/C(=O)O
IC50 [1]: 340 nM | EC50 [2]: 8 nM | half-life [4]: 0.7 h | Papp A→B [5]: 17.6 ×10⁻⁶ cm/s | concentration at 1 h [6]: 400 nM

CCOc1cc(NC(=O)C(C)(C)NC(=O)c2ccc3c(C4CCCC4)c(-c4ncc(Cl)cn4)n(C)c3c2)ccc1/C=C/C(=O)O
IC50 [1]: 27 nM | EC50 [2]: 8 nM | Papp A→B [5]: 24 ×10⁻⁶ cm/s | concentration at 1 h [6]: 500 nM | concentration at 2 h [7]: 100 nM

CC(C)Oc1cc(NC(=O)C2(NC(=O)c3ccc4c(C5CCCC5)c(-c5ccccn5)n(C)c4c3)CCC2)ccc1/C=C/C(=O)O
IC50 [1]: 110 nM | EC50 [2]: 36 nM | half-life [3]: 1.9 h | Papp A→B [5]: 19 ×10⁻⁶ cm/s | concentration at 1 h [6]: 1300 nM | concentration at 2 h [7]: 800 nM

Cn1c(-c2ccccn2)c(C2CCCC2)c2ccc(C(=O)NC3(C(=O)Nc4ccc(/C=C/C(=O)O)cc4Cl)CCC3)cc21
IC50 [1]: 300 nM

Cc1cc(NC(=O)C2(NC(=O)c3ccc4c(C5CCCC5)c(-c5ccccn5)n(C)c4c3)CCC2)ccc1/C=C/C(=O)O
IC50 [1]: 69 nM | EC50 [2]: 79 nM

Cn1c(-c2ccccn2)c(C2CCCC2)c2ccc(C(=O)NC3(C(=O)Nc4ccc(/C=C/C(=O)O)c(OC5CCC5)c4)CCC3)cc21
IC50 [1]: 280 nM | EC50 [2]: 65 nM | half-life [3]: 0.833 h

Cn1c(-c2ccccn2)c(C2CCCC2)c2ccc(C(=O)NC3(C(=O)Nc4ccc(/C=C/C(=O)O)c(F)c4)CCC3)cc21
IC50 [1]: 61 nM | EC50 [2]: 130 nM

COCCOc1cc(NC(=O)C2(NC(=O)c3ccc4c(C5CCCC5)c(-c5ccccn5)n(C)c4c3)CCC2)ccc1/C=C/C(=O)O
IC50 [1]: 56 nM | EC50 [2]: 27 nM | half-life [3]: 1.45 h

CCOc1cc(NC(=O)C2(NC(=O)c3ccc4c(C5CCCC5)c(-c5cccc(N)n5)n(C)c4c3)CCC2)ccc1/C=C/C(=O)O
IC50 [1]: 330 nM | EC50 [2]: 10 nM | half-life [3]: 1.3 h | Papp A→B [5]: 9.4 ×10⁻⁶ cm/s | concentration at 1 h [6]: 100 nM | concentration at 2 h [7]: 100 nM

Cn1c(-c2ccccn2)c(C2CCCC2)c2ccc(C(=O)NC3(C(=O)Nc4ccc(/C=C/C(=O)O)cc4F)CCC3)cc21
IC50 [1]: 230 nM | EC50 [2]: 560 nM

CCOc1cc(NC(=O)C2(NC(=O)c3ccc4c(C5CCCC5)c(-c5nccs5)n(C)c4c3)CCC2)ccc1/C=C/C(=O)O
IC50 [1]: 150 nM | EC50 [2]: 12 nM | half-life [3]: 0.6 h

CC(C)COc1cc(NC(=O)C2(NC(=O)c3ccc4c(C5CCCC5)c(-c5ccccn5)n(C)c4c3)CCC2)ccc1/C=C/C(=O)O
IC50 [1]: 420 nM | EC50 [2]: 55 nM | half-life [3]: > 5 h

Cc1cc(/C=C/C(=O)O)ccc1NC(=O)C1(NC(=O)c2ccc3c(C4CCCC4)c(-c4ccccn4)n(C)c3c2)CCC1
IC50 [1]: 370 nM | EC50 [2]: 1030 nM

COCCOc1cc(NC(=O)C(C)(C)NC(=O)c2ccc3c(C4CCCC4)c(-c4ncc(Cl)cn4)n(C)c3c2)ccc1/C=C/C(=O)O
IC50 [1]: 200 nM | EC50 [2]: 10 nM | half-life [3]: 2.15 h | Papp A→B [5]: 12 ×10⁻⁶ cm/s | concentration at 1 h [6]: 200 nM

Cn1c(-c2ccccn2)c(C2CCCC2)c2ccc(C(=O)NC3(C(=O)Nc4ccc(/C=C/C(=O)O)c(C(F)(F)F)c4)CCC3)cc21
IC50 [1]: 180 nM | EC50 [2]: 230 nM

CCOc1cc(NC(=O)C2(NC(=O)c3ccc4c(C5CCCC5)c(-c5ncc(Cl)cn5)n(C)c4c3)CC2)ccc1/C=C/C(=O)O
IC50 [1]: 380 nM | EC50 [2]: 34 nM | half-life [3]: 3.25 h

CCOc1cc(NC(=O)C2(NC(=O)c3ccc4c(C5CCCC5)c(-c5cnccn5)n(C)c4c3)CCC2)ccc1/C=C/C(=O)O
IC50 [1]: 48 nM | EC50 [2]: 21 nM | half-life [3]: 0.767 h
